Data on 13 compounds can be found in ChEMBL document CHEMBL3763095, “Naphtho[1',2':4,5]imidazo[1,2-a]pyridine-5,6-diones: Synthesis, enzymatic reduction and cytotoxic activity” (Bioorg Med Chem Lett, 2016).

The structures appear in SMILES notation. The source made the active and inactive calls. The rule behind the calls is not given here.

Experiment [1] deals with NAD(P)H dehydrogenase [quinone] 1 (Homo sapiens) (UniProt P15559). The experiment is described as follows: Activity of NQO1 (unknown origin) assessed as O2 uptake at 5 to 15 uM by polarographic analysis in the presence of catalase and 150 to 200 uM NADPH.
Sequence of NAD(P)H dehydrogenase [quinone] 1 (Homo sapiens) (P15559 whole entry): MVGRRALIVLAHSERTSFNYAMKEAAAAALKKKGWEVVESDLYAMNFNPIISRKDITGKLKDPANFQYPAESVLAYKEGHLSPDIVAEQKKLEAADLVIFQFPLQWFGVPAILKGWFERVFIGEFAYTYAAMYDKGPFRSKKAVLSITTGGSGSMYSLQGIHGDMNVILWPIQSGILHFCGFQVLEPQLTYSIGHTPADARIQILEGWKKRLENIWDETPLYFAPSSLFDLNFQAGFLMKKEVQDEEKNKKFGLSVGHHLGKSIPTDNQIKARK
Experiment [2] shares this target. The experiment is described as follows: Activity of NQO1 (unknown origin) assessed as reduction of cytochrome c at 5 to 15 uM in the presence of superoxide dismutase and 150 to 200 uM of NADPH. Put shortly:
(§1)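 NQO1-catalysed quinone reduction coupled to cytochrome c (50 µM) as the terminal single-electron acceptor.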

The test system of experiment [3] is Escherichia coli. Put plainly: Antibacterial activity against Escherichia coli ATCC 25922 after 16 hrs by two-fold microdillution method. The experiment is classed as functional, organism-based.
In experiment [4] the test system is Salmonella enterica. The experiment is described as follows: Antibacterial activity against Salmonella enterica SL 5676 after 16 hrs by two-fold microdillution method. The format is functional, organism-based.
Experiment [5] has as its target NAD(P)H dehydrogenase [quinone] 1 (Homo sapiens) (UniProt P15559). Put plainly: Activity of NQO1 (unknown origin) assessed as reduction of cytochrome c at 5 to 15 uM by spectrophotometric analysis relative to NADPH oxidation rate. More on the design: scale not given: the % may be the effect or the level left. Summed up: as §1
The target is the same in experiment [6]. The experiment is described as follows: Substrate inhibition of NQO1 (unknown origin) by spectrophotometric analysis in the presence of 12.5 to 200 uM NADPH.

With `O=C1C(=O)c2c(nc3ccc(C(F)(F)F)cn23)-c2ccccc21`, the outcome in experiment [1], in experiment [2], in experiment [3] and in experiment [4] was inactive. Further, the Activity in experiment [5] was 180%.

In the case of `COc1ccc2nc3c(n2c1)C(=O)C(=O)c1ccccc1-3`, the inhibition entry in experiment [6] was “Active”. The result in experiment [1], in experiment [2], in experiment [3] and in experiment [4] was inactive. Further, the Activity in experiment [5] turned out to be 180%.

Consider `O=C1C(=O)c2c(nc3ccc(F)cn23)-c2ccccc21`, for which the result in experiment [1], in experiment [2], in experiment [3] and in experiment [4] was inactive. In addition, in experiment [5], the Activity was determined as 180%.

Take `Cc1cccn2c3c(nc12)-c1ccccc1C(=O)C3=O`: the result in experiment [1], in experiment [2], in experiment [3] and in experiment [4] was inactive. In addition, in experiment [5], the Activity was found to be 180%.

Consider `Cc1ccn2c3c(nc2c1)-c1ccccc1C(=O)C3=O`, for which the result in experiment [1], in experiment [2], in experiment [3] and in experiment [4] was inactive. For the same compound, the Activity in experiment [5] was determined as 180%.

On to `O=C1C(=O)c2c(nc3ncccn23)-c2ccccc21`, for which the outcome in experiment [1], in experiment [2], in experiment [3] and in experiment [4] was inactive. The Activity in experiment [5] was found to be 180%.

As for `O=C1C(=O)c2c(nc3ccccn23)-c2ccc([N+](=O)[O-])cc21`, the result in experiment [1], in experiment [2], in experiment [3] and in experiment [4] was inactive. The Activity in experiment [5] amounted to 180%.

Turning to `O=C1C(=O)c2c(nc3ccc4ccccc4n23)-c2ccccc21`, the outcome in experiment [1], in experiment [2], in experiment [3] and in experiment [4] was inactive. Further, the Activity in experiment [5] was 180%.

Turning to `O=C1C(=O)c2c(nc3ccc([N+](=O)[O-])cn23)-c2ccccc21`, the result in experiment [1], in experiment [2], in experiment [3] and in experiment [4] was inactive. Moreover, the Activity in experiment [5] was found to be 180%.

For the compound `O=C1C(=O)c2c(nc3ccccn23)-c2ccccc21`, in experiment [6], the inhibition entry is “Active”. For the same compound, the result in experiment [1], in experiment [2], in experiment [3] and in experiment [4] was inactive. Further, the Activity in experiment [5] worked out at 180%.

Consider `Cc1ccc2nc3c(n2c1)C(=O)C(=O)c1ccccc1-3`, for which the outcome in experiment [1], in experiment [2], in experiment [3] and in experiment [4] was inactive. Moreover, the Activity in experiment [5] stood at 180%.

For the compound `O=C1C(=O)c2c(nc3ccc(Cl)cn23)-c2ccccc21`, the outcome in experiment [1], in experiment [2], in experiment [3] and in experiment [4] was inactive. In addition, the Activity in experiment [5] was determined as 180%.

With `O=C1C(=O)c2c(nc3ccc(Br)cn23)-c2ccccc21`, the outcome in experiment [1], in experiment [2], in experiment [3] and in experiment [4] was inactive. In addition, in experiment [5], the Activity came out at 180%.
